zfTRPN1 agonist: activates the zebrafish TRPN1 channel | HEK293 zebrafish TRPN1-YFP, Fluo-8 calcium fluorescence; 100% = response to 87 µM carbachol | activation, % at 3 µM | hit rate 0.18% among 220,000 | AID 1424;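 active = activation above its plate's cutoff, the mean activation of test wells on that plate plus 3 SD, cut at about 19% in these data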;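 note: 0% = DMSO alone and 100% = 87 µM carbachol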
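Material – zebrafish TRPN1-YFP in HEK293 cells · Doses – 3 µM single point · Schedule – dye 1 h 37 °C plus 30 min RT · Signal – Fluo-8 calcium fluorescence, excitation 470-495 nm, emission 515-575 nm · Read-out – % activation versus carbachol response · Control set – carbachol high, DMSO low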
ABCG2 block: human ABCG2 inhibition, ABCB1 as counter-screen | inhibition, % at 6.6 µM | AID 1325 | hit rate 0.1% among 190,000 | IgMXP3 cells, JC-1 efflux, flow cytometry | Q9UNQ0;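 active = inhibition above 80%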;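 note: 0% = DMSO and 100% = nicardipine control wells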
Target sequence (Q9UNQ0 whole entry, looked up): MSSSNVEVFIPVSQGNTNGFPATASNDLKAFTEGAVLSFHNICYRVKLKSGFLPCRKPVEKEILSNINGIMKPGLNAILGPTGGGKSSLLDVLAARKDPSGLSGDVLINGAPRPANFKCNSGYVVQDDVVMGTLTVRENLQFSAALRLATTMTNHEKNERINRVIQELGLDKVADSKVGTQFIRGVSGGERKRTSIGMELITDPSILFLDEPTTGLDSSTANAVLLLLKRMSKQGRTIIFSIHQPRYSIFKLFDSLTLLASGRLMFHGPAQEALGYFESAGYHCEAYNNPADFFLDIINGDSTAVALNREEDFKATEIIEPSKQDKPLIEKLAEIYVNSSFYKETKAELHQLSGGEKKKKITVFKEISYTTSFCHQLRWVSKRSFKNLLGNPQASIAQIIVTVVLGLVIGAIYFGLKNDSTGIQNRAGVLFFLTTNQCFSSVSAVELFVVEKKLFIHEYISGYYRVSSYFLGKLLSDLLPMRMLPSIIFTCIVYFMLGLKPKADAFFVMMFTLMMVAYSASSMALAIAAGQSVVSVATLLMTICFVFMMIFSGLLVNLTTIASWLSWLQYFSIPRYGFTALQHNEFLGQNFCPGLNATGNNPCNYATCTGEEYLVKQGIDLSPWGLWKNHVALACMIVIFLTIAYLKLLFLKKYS
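Read-out basis: Efflux inhibition in percent versus controls | Test system: ABCG2 IgMXP3 and barcoded ABCB1 CCRF-Adr cell mix | Quantity: 3 million cells/mL in well | Schedule: 10 min at 25 °C | Control set: Nicardipine as high control, DMSO as low control | Reagent: JC-1 as fluorescent efflux pump substrate | Signal: Flow cytometry of retained JC-1 fluorescence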
Biofilm kill mix: mixture kills Candida albicans biofilm cells; C. albicans biofilm persisters + clotrimazole, fluorescence viability; primary screen in compound mixtures of four per well; inhibition, % at 7.6 µM; hit rate 0.02% among 120,000; AID 1242;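 active = inhibition above 30.3% in the primary screen of four-compound pools, then above 30% when the compound was retested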;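 note: compounds exposed to preformed 24 h biofilms for 48 h; 0% = untreated biofilm control and 100% = clotrimazole plus chlorhexidine kill blank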
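Test system: C. albicans CAF4-2 wild-type biofilms; buffer or medium: RPMI/MOPS medium, pH 7.0; schedule: 24 h biofilm formation, then 48 h compound exposure, 37 °C; detection: Alamar Blue fluorescence; measure: percent inhibition of biofilm viability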
ABCB1 inh: blocks JC-1 efflux by human ABCB1 transporter. inhibition, % at 6.6 µM. CCRF-Adr cells, flow cytometry. hit rate 0.067% among 190,000. P08183; in the data active = inhibition above about 40%;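 note: 0% = vehicle and 100% = reference inhibitor; higher value means more JC-1 retained so stronger ABCB1 efflux block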
ROMK mod: modulators of human ROMK potassium channel; hit rate 2% among 130,000; Tet-inducible ROMK, thallium flux fluorescence; actives lie on both sides; P48048; AID 1918; B-score at 10 µM;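 active = signal ratio slope over the read window, or its plate-corrected B-score, at least 3 SD from the plate mean, either direction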;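 note: B-score of the F/F0 ratio slope over 7 to 12 s after thallium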
TRPML3 agonist: agonists of human TRPML3 channel; Q8TDD5; HEK293 TRPML3-YFP, Fluo-8 calcium fluorescence; 100% = the carbachol control signal; activation, % at 3 µM; hit rate 0.29% among 220,000;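 active = activation above its plate's cutoff, the mean activation of the plate's test wells plus 3 SD, cut at about 12% in these data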;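 note: 0% = DMSO only wells and 100% = carbachol wells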
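Test system – HEK293 line with stable expression of human TRPML3-YFP channel · Control set – carbachol 87 µM final as high control (100%), DMSO as low control (0%) · Signal – Fluo-8 calcium dye fluorescence, ex 470-495, em 515-575 nm · Incubation – 1-h 37 °C dye load, 5-s basal, 120-s post-compound reads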
An asterisk follows results filed as active; · = not tested or not shown. The entries come from a sample that favours hits as a whole.

SMILES	zfTRPN1 agonist	ABCG2 block	Biofilm kill mix	ABCB1 inh	ROMK mod	TRPML3 agonist
FC(F)(F)c1cnc(NNC(=S)Nc2ccccc2Cl)c(Cl)c1	29*	-7	28	-1	·	17*
CCc1c(C)nc(SCC(=O)N2CCCCC2CC)[nH]c1=O (centres undefined)	1	·	25	·	-0.029	1
Cc1cc(C)nc(/N=C(\N)Nc2ccc(SC(F)F)cc2)n1	36*	·	14	·	·	17*
COc1ccc(OC)c(C(=O)CSc2nccc(-c3ccc(Br)cc3)n2)c1	0	12	·	2	·	1
CN(C)c1ccc(NC(=O)Nc2ccc3snnc3c2)cc1	19*	0	·	0	·	6
CCOC(=O)/C(C#N)=C\C1=C(N2CCOCC2)CC(C)(C)OC1	0	-1	14	0	-0.62	1
NS(=O)(=O)c1ccc(O)c(N2C(=O)c3cccc4c(C(=O)O)ccc(c34)C2=O)c1	0	-1	7	0	-1.1	1
CC(NC(=O)/C(C#N)=C/c1ccco1)c1ccccc1 (centres undefined)	1	·	9	·	·	0
COc1ccc(S(=O)(=O)N2CC3C4C=CC(C4)C3C2)cc1 (centres undefined)	1	3	·	1	0.34	56*
S=c1nc(C2CCCCC2)[nH]c2ccccc12	-2	4	4	1	3.1*	-1
O=C(COC(=O)c1ccc2c(=O)n3c(nc2c1)CCC3)NC1CCS(=O)(=O)C1 (centres undefined)	1	-1	10	0	0.034	1
CC(C)(C)c1ccc(C(=O)NC(=S)NNC(=O)c2cccs2)cc1	19*	-3	21	0	9.1*	5
Cc1ccc(NNC(=O)c2ccc(Cl)cc2)nn1	-1	·	8	·	·	0
CSCCC(NC(=O)c1ccco1)C(=O)OC(C)C(=O)NC(=O)NC1CCCCC1 (centres undefined)	121*	10	·	1	·	62*
Cc1nc2c(=O)[nH]c3ccccc3c2o1	1	0	10	0	-0.34	1
CC(=O)OC1COC(OC2C(O)C(C)OC(OC3C(OC4CCC5(C)C(CCC6(C)C5CC=C5C7CC(C)(C)CCC7(C(=O)O)CCC56C)C4(C)CO)OCC(O)C3O)C2O)C(O)C1OC(C)=O (centres undefined)	123*	-1	21	0	·	95*
Cc1ccccc1CSc1nnc(C)c(=O)n1N	-2	-4	-2	0	·	0
O=C(Nc1nnc(-c2cccs2)o1)c1cccc(C(F)(F)F)c1	21*	4	·	1	·	1
CCOC(=O)c1[nH]c2ccccc2c1NC(=S)Nc1ccccc1	-2	11	8	1	-0.54	0
CCOC(=O)C1C(c2ccc3c(c2)OCO3)NC(=O)NC1(O)C(F)(F)F (centres undefined)	28*	-1	·	0	·	1
CN1CCS/C1=C/C=C1\SC(=S)N(CC(=O)O)C1=O	21*	0	6	0	·	10
Cc1cccn2cc(-c3ccccc3)nc12	-1	2	·	0	·	-1
Cc1nc(SCC(=O)NCc2ccco2)c2c(=O)n(C)c(=O)n(CC(C)C)c2n1	1	4	15	1	0.56	0
CN1C(=O)S/C(=C/c2ccccc2OCc2ccc(C(=O)O)cc2)C1=O	-1	11	9	2	-2.7*	1
CCOC(=O)C1C(c2cccnc2)NC(=O)NC1(O)C(F)(F)F (centres undefined)	1	20	14	1	-0.47	1
SMILES	zfTRPN1 agonist	ABCG2 block	Biofilm kill mix	ABCB1 inh	ROMK mod	TRPML3 agonist
COCCN1Cc2cccc(C(=O)Nc3cc(C)cc(C)c3)c2C1=O	2	82*	·	26	-0.0036	0
O=c1cc(N2CCCCC2)c(-c2ccccc2)nn1Cc1ccccc1	-1	-3	19	-1	-3.1*	0
CN1C2C=C3C(C#N)=C(N)C(C#N)(C#N)[C@@H](c4cccs4)C3C1CC2 (some centres undefined)	0	21	·	-1	-1.2	0
COc1ccc(Nc2ncnc3c2cnn3Cc2ccccc2)cc1OC	4	1	·	1	·	1
c1ccc2nc3c(cc2c1)CCCCCC3	-1	1	·	1	0.039	0
CCNC(=O)COC(=O)c1cc(C)n(-c2ccccc2)c1C	1	0	16	0	0.86	1
NNc1ccc2c(C(F)(F)F)cc(C(F)(F)F)nc2n1	1	-1	2	0	0.22	1
COc1cc(CN2CCNC(=O)C2CC(=O)N(C)Cc2ncc[nH]2)cc(OC)c1 (centres undefined)	1	0	4	0	·	1
N#C/C(=C\c1c[nH]c2ccccc12)C(=O)Nc1ncc(Cc2ccc(Cl)cc2Cl)s1	0	-18	15	-3	·	1
O=C(CSc1nnc(COc2ccccc2)o1)c1ccccc1	1	12	·	0	-1.1	0
CCOC(=O)/C(=C\C=C1/Sc2cc(OCC)c(OCC)cc2N1CC)C(C)=O	74*	-4	29	0	·	46*
COc1ccc(CCNC(=O)C2CCN(C(=O)c3ccc([N+](=O)[O-])cc3)CC2)cc1	2	16	27	1	-0.66	1
O=c1cc(N=Nc2ccc(Cl)cc2)[nH]c(=O)[nH]1	1	·	11	·	·	1
COc1ccc(C(c2nnnn2CCc2ccccc2)N2CCN(C3CCCC3)CC2)cc1 (centres undefined)	3	0	·	0	·	2
Cc1ccc(C)c(N/C(N)=N/c2nc(C)cc(C)n2)c1	36*	5	·	1	·	21*
O=[N+]([O-])c1ccc(NC(=S)NCCc2ccccc2)cc1	19*	7	16	0	-1.6	12*
COc1ccc(N=Cc2c(O)ccc3ccccc23)cc1	2	2	7	0	-2.8	0
Nc1ccc2nc3c(=O)n(CCc4ccccc4)c(=O)[nH]c3nc2c1	91*	·	14	·	·	23*
CC(=O)Nc1cccc(NC(=O)CSc2ncc(-c3ccc(Cl)cc3)n2Cc2ccco2)c1	4	41	·	2	-4.6*	0
Cc1cccc(C(=O)NC(=S)N2CCc3ccccc3C2)c1	-1	9	19	1	9.1*	0
O=S(=O)(/C=C/c1ccccc1)Nc1cccc(S(=O)(=O)NC2=NCCC2)c1	1	3	8	1	-0.8	0
CCN(CC)c1ccc(NC(=S)NCC2CCCO2)cc1 (centres undefined)	1	-3	2	-1	·	1
CCN1C(=O)/C(=C/C=C2\N(CC)c3cc(S(=O)(=O)N(C)C)ccc3N2c2ccccc2)SC1=S	22*	·	12	·	·	6
CN(c1ccc(OCC(=O)OCC(=O)Nc2ccccc2)cc1)S(=O)(=O)c1cccs1	5	22	7	1	0.064	4

Screening data: PubChem BioAssay, several laboratories
